Published values pooled from the literature.
Protocols differ between the studies behind these lines.
Observed: enzyme activity
Mode: inhibitor
PIK3CD: Phosphatidylinositol 4,5-bisphosphate 3-kinase catalytic subunit delta isoform (PIK3CD, Homo sapiens, UniProt O00329)
KIT: Mast/stem cell growth factor receptor Kit (KIT, Homo sapiens, UniProt P10721)

target	test	IC50 [nM]	Structure (SMILES)
PIK3CD	radiometric	2390	CN(C)C(=O)c1cc2cnc(Nc3ccc(-c4cccc5c(=O)cc(N6CCOCC6)oc45)cn3)nc2n1C1CCCC1
KIT		> 1000	CN(C)CCNC(=O)c1ccc(-c2nc3ccc4[nH]ncc4c3c3c2CCCC3)cc1
Receptor tyrosine-protein kinase erbB-4 (ERBB4, Homo sapiens, UniProt Q15303)	TR-FRET	13.9	COc1c(Cl)cccc1Nc1c(-c2ccncc2OC[C@@H]2COCCO2)[nH]c2c1C(=O)NCC2
PIK3CD	ADP detection	238	CC(C)c1cccc(C(C)C)c1N=C1C(=O)N(Cc2cccc(Cl)c2)c2ccccc21
KIT		261	Cc1n[nH]c2ccc3nc(-c4ccc(C(=O)NCCN(C)C)cc4F)c4c(c3c12)CCCCC4
PIK3CD	ADP detection	455	CCc1ccc(N=C2C(=O)Nc3ccccc32)cc1
KIT		249	CN(C)CCNC(=O)c1ccc(-c2nc3ccc4[nH]ncc4c3c3c2CCCCC3)c(F)c1
PIK3CD	radiometric	9500	CN(C)C(=O)c1cc2cnc(Nc3ccc(-c4ccc5c(=O)cc(N6CCNCC6)oc5c4)cc3)nc2n1C1CCCC1
PIK3CD	ADP detection	21.9	Cc1cccc(N=C2C(=O)N(Cc3ccccc3)c3ccccc32)c1
Tau-tubulin kinase 1 (TTBK1, Homo sapiens, UniProt Q5TCY1)		25500	Oc1ccc(-c2nc(-c3ccncc3)c(-c3ccc(F)cc3)[nH]2)cc1
PIK3CD	radiometric	2300	CN(C)C(=O)c1cc2cnc(Nc3ccc(-c4cccc5c(=O)cc(N6CCNCC6)oc45)cc3)nc2n1C1CCCC1
PIK3CD	ADP detection	765	O=C1Nc2ccccc2/C1=N\c1ccc(Cl)cc1
PIK3CD	radiometric	> 10000	CN(C)C(=O)c1cc2cnc(Nc3cccc4c(=O)cc(N5CCOCC5)oc34)nc2n1C1CCCC1
PIK3CD	ADP detection	139	O=C1C(=Nc2ccccc2I)c2ccccc2N1Cc1ccc(Br)cc1
Tyrosine-protein kinase BTK (BTK, Homo sapiens, UniProt Q06187)		< 0.254	C=CC(=O)Nc1cccc(Oc2nc(Nc3ccc(N4CCN(C)CC4)cc3)nc3ccoc23)c1
PIK3CD	radiometric	9790	COc1ccc(-c2cc(=O)c3ccc(Nc4ncc5cc(C(=O)N(C)C)n(C6CCCC6)c5n4)cc3o2)cc1
KIT		208	Cc1n[nH]c2ccc3nc(-c4ccc(C(=O)NCCN(C)C)cc4)c4c(c3c12)CCCC4
PIK3CD	ADP detection	48.3	COc1cc(N=C2C(=O)Nc3ccccc32)cc(OC)c1
PIK3CD	radiometric	137	CN(C)C(=O)c1cc2cnc(Nc3cncc(-c4ccc5c(=O)cc(N6CCOCC6)oc5c4)c3)nc2n1C1CCCC1
KIT		150	CCc1nc(C(N)=O)c(Nc2ccc(N3CCC(N4CCN(C)CC4)CC3)c(OC)c2)nc1NC1CCOCC1
